Most compounds without a hit are left out; they make up all but 1.4% or so of the library.
MT1-MMP act inh = blockers of MT1-MMP proenzyme processing, primary screen, HT1080 RFP-PRO-GFP cells, GFP/RFP fluorescence. actives 0.061% (n = 360,000). Matrix metalloproteinase-14 (Homo sapiens), P50281. GFP/RFP ratio change, % at 20 µM. GFP/RFP ratio fluorescence, overnight; percent of plate control window, DMSO zero. AID 651647, 2012;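 active means GFP/RFP ratio change of at least 30% with cell ATP level not reduced by more than half and red fluorescence within 50% of control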
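system = RFP-PRO-GFP reporter HT1080 cells | dosing = 20 µM single dose, 1% DMSO | timing = overnight cell settling, then overnight compound exposure, 37 °C, 5% CO2 | read-out basis = GFP/RFP fluorescence ratio | controls = DMSO and RFP-L50D-GFP cell wells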
DAGLB inh = DAGLB lipase inhibitors, primary screen, biochemical, fluorescence, HTS | inhibition, % at 5.17 µM | Diacylglycerol lipase-beta (Homo sapiens), Q8NCG7 | actives 0.059% (n = 340,000) | HEK293T DAGLB membrane lysate, EnzChek fluorogenic substrate; in the data active means inhibition above about 34%
DDE Tn7 FP inh = inhibitors of Tn7 peptide binding to fibrin DD(E), primary screen, biochemical, fluorescence polarization, human fibrin, Tn7 probe | actives 0.13% (n = 370,000) | FP displacement of FITC-Tn7 peptide from fibrin DD(E); 0% = median of compound wells per plate | inhibition, % at 8.3 µM | AID 720508, 2013 | Fibrinogen beta chain (Homo sapiens), P02675;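 active means inhibition above the mean of compounds falling within the control limits plus 3 SD of them, cut at about 14% in these data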
Target sequence (P02675 whole entry, looked up): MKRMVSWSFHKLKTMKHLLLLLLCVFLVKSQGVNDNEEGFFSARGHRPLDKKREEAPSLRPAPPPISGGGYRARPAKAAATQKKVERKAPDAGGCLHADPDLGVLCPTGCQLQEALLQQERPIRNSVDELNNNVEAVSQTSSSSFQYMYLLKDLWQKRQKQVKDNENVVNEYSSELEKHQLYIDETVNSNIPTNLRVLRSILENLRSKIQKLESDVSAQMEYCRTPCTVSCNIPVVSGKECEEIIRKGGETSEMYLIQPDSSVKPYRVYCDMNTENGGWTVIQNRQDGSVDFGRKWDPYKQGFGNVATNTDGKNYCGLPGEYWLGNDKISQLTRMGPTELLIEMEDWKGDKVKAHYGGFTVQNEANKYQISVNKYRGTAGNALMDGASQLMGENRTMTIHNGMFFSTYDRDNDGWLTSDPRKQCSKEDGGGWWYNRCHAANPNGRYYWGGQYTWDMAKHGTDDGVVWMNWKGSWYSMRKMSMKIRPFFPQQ
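Test system – human fibrin DD(E) · Times – 10 min preincubation, 3 h with tracer, room temperature · Detection – fluorescence polarization of the labelled Tn7 tracer · Measure – percent inhibition normalized to high-control wells · Benchmarks – high control wells with 10 µM unlabelled Aha-Tn7 peptide (full inhibition) · Repeats – singlicate testing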
Cardio protect = cardioprotection against H2O2-induced cell death, primary screen, uHTS, H9c2 cells, ATPLite luminescence. H9c2 cardiomyocytes, H2O2 injury protection, 2 h. protection from H2O2 cell death, % at 20 µM. actives 0.63% (n = 360,000). AID 588492, 2011;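 active means compounds giving at least 50% protection of heart cells from peroxide-induced death in the single-dose screen, raw or plate-pattern-corrected value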
Tn6 DDE FP = inhibitors of Tn6 peptide binding to fibrin DD(E), primary screen, biochemical, fluorescence polarization, human fibrin, Tn6 probe; Fibrin DD(E) TRITC-Tn6 fluorescence polarization displacement; actives 0.21% (n = 370,000); inhibition, % at 8.3 µM;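 active means inhibition above a per-campaign cutoff: mean of compounds within control limits plus 3 SD, cut at about 15% in these data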
H9c2 TAG inh = inhibitors of triacylglycerol accumulation, primary screen, cell-based, uHTS, fluorescence, H9c2 | H9c2 cells, Nile Red lipid (TAG) fluorescence; cells loaded with 200 µM oleic acid | actives 0.66% (n = 230,000) | inhibition, % at 12.5 µM;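 active means pattern-corrected inhibition of lipid staining of at least 50% with the nuclear-stain viability signal not falling by more than 50%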
A number is an active result; i = inactive; nt = no result shown.

SMILES | MT1-MMP act inh | DAGLB inh | DDE Tn7 FP inh | Cardio protect | Tn6 DDE FP | H9c2 TAG inh
CCOC(=O)[C@@]12CN(C(=O)OC(C)(C)C)CC=C1N(Cc1ccc(OC)cc1)C(=O)[C@H]2CC(=O)N1CCCC1 | nt | nt | i | nt | i | nt
N#Cc1ccccc1S(=O)(=O)N1CCN(c2nc(-c3cccnc3)nc3ccccc23)CC1 | i | i | i | 83 | i | i
CCOc1cc(N2CCOCC2)c(OCC)cc1NC(=O)Cn1cnnn1 | i | i | i | i | i | i
CC(=O)OC12CCCN(C1)/C(=C/c1ccccc1)C2 (centres undefined) | nt | nt | i | nt | i | nt
Cc1ccc(C(=O)OCC(=O)Nc2cccc(S(=O)(=O)N3CCCCC3)c2)o1 | i | i | i | i | i | i
COc1ccc(C(CNC(=O)C(=O)NC2CCCC2)N2CCN(C)CC2)cc1 (centres undefined) | i | i | i | i | i | i
CN(CCC#N)c1ccc(/C=C(\C#N)c2ccccn2)cc1 | i | i | i | i | 31 | nt
C=CCC[C@H](Cc1ccc(F)cc1)C(=O)OC[C@@H](Cc1c[nH]c2ccccc12)NC(=O)[C@H](CC=C)CC(=O)N(CCO)Cc1ccccc1 | i | i | i | i | i | 57
O=C(CN[C@@H](Cc1c[nH]c2ccccc12)C(=O)NCCc1c[nH]c2ccccc12)NC1CCCCC1 | nt | nt | i | nt | i | nt
CC(C)n1nnnc1C1c2ccccc2OCC(=O)N1Cc1cccc(C(F)(F)F)c1 (centres undefined) | nt | nt | i | nt | i | nt
CC(C)(C)NC(=O)COC(=O)c1c2c(nc3ccccc13)CCC2 | i | i | i | 50.3 | i | nt
Cc1ccc(C)c2c1CCC(=Cc1ccccc1[N+](=O)[O-])C2=O | i | i | i | i | i | i
O=C(Nc1nnc(-c2ccco2)o1)c1ccc2ccccc2c1 | i | i | i | 64.4 | i | nt
O=C(CCl)Nc1ccc(-c2ccccc2)cc1 | i | i | i | i | i | 56
c1csc(CNc2ncnc3ccc(-c4ccc5c(c4)OCO5)cc23)n1 | nt | nt | i | nt | i | nt
COc1cccc(CNC(=O)c2cc3c(C)nc4ccccc4c3o2)c1 | i | i | i | i | i | i
Oc1cc2c(c(Cl)c1O)CCNCC2c1ccccc1 (centres undefined) | i | i | i | 68 | i | i
COc1ccc(N2CC(C(=O)NCc3n[nH]c(=O)c4ccccc34)CC2=O)cc1 (centres undefined) | i | i | i | 65 | i | i
CCN(CC)CCCn1c2c(c(SCC(=O)Nc3cccc(C(C)=O)c3)nc1=O)CCC2 | i | i | i | i | i | i
CC(=O)OCC(=O)NCC1CCN(C(=O)C(=O)c2cc3ccccc3o2)CC1 | nt | nt | i | nt | i | nt
CCOC(=O)C1CCN(c2cc3c(cc2NC(=O)c2ccc(F)cc2)n(C)c(=O)n3C)CC1 | i | i | i | 81 | i | nt
CC(=C/c1ccc(C(C)C)cc1)/C=N/NC(=O)c1ccncc1 | i | i | i | 58 | i | nt
COc1ccc(/C=C/C(=O)NC2=NCCS2)c(OC)c1 | nt | nt | i | nt | i | nt
O=C(CSc1nnc(COc2ccc(Cl)cc2)n1Cc1ccco1)Nc1cccc2ccccc12 | nt | nt | i | nt | i | nt
CCCCCCCCN1C(=O)[C@@H](CC(=O)NCCCN2CCCC2=O)C[C@@]2(C(=O)OC)C1=C[C@H](C(C)C)O[C@@H]2C1CC1 | nt | nt | i | nt | i | nt
SMILES | MT1-MMP act inh | DAGLB inh | DDE Tn7 FP inh | Cardio protect | Tn6 DDE FP | H9c2 TAG inh
COc1ccc(S(=O)(=O)NCc2ccccn2)cc1OC | i | i | i | i | i | nt
CCCC1CCC2(CC1)CCC2OC(=O)Nc1cccc(Cl)c1 (centres undefined) | nt | nt | i | nt | i | nt
O=C(/C=C1\NC2(CCCC2)Cc2ccccc21)C(=O)N/N=C/c1ccccc1O | i | i | i | 79.7 | i | nt
COc1cccc(-c2nc3c(c(SCC(=O)N4CCOCC4)n2)Cc2c(CO)cnc(C)c2O3)c1 | i | i | nt | 71.9 | nt | nt
COc1cc(C(Nc2ccccn2)c2ccc3ccc(C)nc3c2O)cc(OC)c1O (centres undefined) | i | i | nt | i | nt | nt
Nc1nc(CCl)nc(Nc2cccc3ccccc23)n1 | i | nt | i | i | i | 81
O=C(CCN1CCN(C(c2ccccc2)c2ccccc2)CC1)N/N=C/c1ccc(O)cc1O | i | i | i | 60.7 | i | nt
CCOC(=O)c1[nH]cnc1N=Nc1c(O)ccc2ccccc12 | i | i | i | 64.7 | i | nt
CCOc1ccccc1C=NNC(=O)C(=O)NN=Cc1ccccc1OCC | i | i | i | i | i | i
COc1ccccc1C(=O)NC1CCCCN(Cc2ccccc2C)C1=O (centres undefined) | nt | nt | i | nt | i | nt
CCCCN1C(=O)/C(=C/C=C2\SCCN2C)SC1=S | i | i | i | i | i | i
COc1cc(/C=N/Nc2nc(Nc3ccc(C)cc3)nc(-n3nc(C)cc3C)n2)cc(OC)c1OC | i | i | i | 57.2 | i | i
O=C(N/N=C/c1cc([N+](=O)[O-])ccc1O)c1ccncc1 | i | i | i | i | i | i
Cc1c(C(=O)N/N=C/c2c(O)ccc3ccccc23)nnn1-c1nonc1N | i | i | i | 60 | i | nt
Nc1ccn([C@@H]2O[C@H](CO)[C@@H](O)[C@@H]2O)c(=O)n1 | i | i | 15 | i | 16 | i
O=C(N/N=C/c1ccccc1O)c1ccncc1 | i | i | i | 59 | i | i
O=C(CN1CCN(S(=O)(=O)c2ccc(Br)cc2)CC1)c1ccc(O)c(O)c1 | i | i | i | 70.8 | i | nt
CCOC(=O)C1CCN(C(c2cc3c(C)ccc(C)c3[nH]c2=O)c2nnnn2C2CCCCC2)CC1 (centres undefined) | i | i | i | 57 | i | nt
COc1cccc(-c2cc(NC=O)c3ncc(-c4cc(OC)c(OC)c(OC)c4)n3c2)c1 | i | nt | i | i | i | i
COc1cccc(CNc2ncnc3cc(Cl)ccc23)c1 | i | i | i | i | i | i
CCc1cc2cccc(C)c2nc1SCC(=O)N1CCN(C(=O)c2ccco2)CC1 | i | i | i | 58.8 | i | i
